In the library only some 3% were active in any assay of this set; here they are far more common.
S100A4 MyoIIA – S100A4-myosin IIA interaction inhibition; 360,000 tested, 0.14% active; P26447; inhibition, % at 10.7 µM; S100A4/TAMRA-MyoIIA peptide fluorescence polarization;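 active means mean inhibition of at least 70% across replicates, with every replicate also reaching that level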
Target sequence (P26447 whole entry, looked up): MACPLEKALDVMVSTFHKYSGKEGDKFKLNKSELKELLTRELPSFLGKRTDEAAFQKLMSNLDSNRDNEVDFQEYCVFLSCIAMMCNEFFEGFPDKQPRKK
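assay system = human S100A4 monomer with TAMRA-labelled myosin IIA peptide | also added = labelled myosin peptide probe, 5 nM | incubation = 5 min between mix addition and reading | control set = DMSO and TFP controls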
rRNA inh HTS – selective bacterial rRNA inhibition in E. coli; 350,000 tested, 1.6% active; GFP signal change (wild-type ribosome), % (concentration not given with the values); AID 720706; E. coli WT GFP vs humanized-ribosome RFP mutants, fluorescence, 24 h; stronger effect = lower value; DMSO median 0, no signal -100;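 active means significant combined selectivity score with lowered wild-type GFP, culture density cut under 30%, mutant RFP and density less affected; inactive means any of these conditions unmet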
SIRT5 inh – blocks human SIRT5 desuccinylation of peptide | Q9NXA8 | Purified SirT5, succinyl-peptide AMC, trypsin-coupled fluorescence | inhibition, % at 15 µM | 330,000 tested, 1.1% active; in the data active means inhibition above about 15%
Target sequence (Q9NXA8 whole entry, looked up): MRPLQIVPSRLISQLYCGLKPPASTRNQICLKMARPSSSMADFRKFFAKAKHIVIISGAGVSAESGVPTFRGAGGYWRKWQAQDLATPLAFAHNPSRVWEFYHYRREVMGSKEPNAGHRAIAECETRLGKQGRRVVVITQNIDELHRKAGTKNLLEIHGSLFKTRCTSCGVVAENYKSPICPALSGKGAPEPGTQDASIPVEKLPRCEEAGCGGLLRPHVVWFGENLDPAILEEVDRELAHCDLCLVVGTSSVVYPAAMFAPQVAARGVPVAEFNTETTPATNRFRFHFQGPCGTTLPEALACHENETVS
C2C12 statin – protects C2C12 myotubes from simvastatin toxicity; ATP luminescence, 48 h; scaled: DMSO 0, geranylgeraniol control 100; rescue of ATP level, % at 7.49 µM; 330,000 tested, 0.78% active;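 active means mean ATP rescue above about 67%, or every replicate alone reaching that limit, limit read from the data, passing the limit was not always enough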;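 further: myotubes were challenged with 10 µM simvastatin during compound exposure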
PGC1a acetyl inh – PGC1a acetylation modulation, inhibitor mode. inhibition, % at 15.6 µM. 350,000 tested, 0.17% active. U2OS PGC1a acetylation, AlphaScreen anti-acetyl-lysine; with virally co-expressed GCN5 acetyltransferase;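 active means every replicate shows inhibition of at least 40%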;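 further: 0% = neutral control wells and 100% = positive control wells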
Cneo AK release – Cryptococcus neoformans lysis via adenylate kinase release; 360,000 tested, 0.2% active; AID 651654; lysis activity, % at 15 µM; C. neoformans lysis, adenylate kinase release luminescence, 4 h; normalised: neutral wells 0, clomiphene wells 100;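 active means mean lysis activity across replicates of at least 80%, whatever share of replicates individually reach that level; inactive means mean lysis activity below 80%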
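Material: C. neoformans cells; Schedule: 4 h static compound exposure, 37 °C, read 1 h post-reagent; Measured by: adenylate kinase release luminescence; Read-out: signal increase indicating cell lysis; Controls: Clomiphene as positive lysis control.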
* marks the source's active call; other numbers are inactive results.

Results for CC(=O)c1ccc(NC(=O)Nc2ccc(Cl)cc2)cc1 ?
S100A4 MyoIIA: 10; rRNA inh HTS: -12; SIRT5 inh: -3; C2C12 statin: -13

How did COc1cccc(CN(CCC(C)C)S(=O)(=O)c2cc(Br)ccc2Br)c1 do in these assays?
S100A4 MyoIIA: 8; rRNA inh HTS: 7; SIRT5 inh: 28*; C2C12 statin: -8; Cneo AK release: 0

Results for Cc1cc(C(=O)CSc2nnnn2-c2ccccc2)c(C)n1CCc1ccccc1 ?
C2C12 statin: 107*; PGC1a acetyl inh: -4; Cneo AK release: -1

How did COc1ccc2c3c(n(C)c2c1)[C@@H](CO)N(C)CC31CCN(S(=O)(=O)c2cccs2)CC1 do in these assays?
S100A4 MyoIIA: -1; rRNA inh HTS: -5; PGC1a acetyl inh: 13

How did N#Cc1c(-c2ccccc2Cl)c2c([nH]c1=O)-c1ccccc1OC2 do in these assays?
S100A4 MyoIIA: 3; rRNA inh HTS: -24*; SIRT5 inh: -66; PGC1a acetyl inh: -2; Cneo AK release: 1

How did C[C@H](CO)N1C[C@H](C)[C@H](CN(C)S(=O)(=O)c2cn(C)cn2)Oc2c(NC(=O)c3nc4ccccc4s3)cccc2C1=O do in these assays?
S100A4 MyoIIA: -1; rRNA inh HTS: -9; SIRT5 inh: -2; C2C12 statin: -20; PGC1a acetyl inh: 3; Cneo AK release: 0

How did COc1ccc(NC(=O)Nc2ccc3c(c2)C(=O)N([C@H](C)CO)C[C@H](C)[C@@H](CN(C)CC2CCCCC2)OCCCC[C@@H](C)O3)cc1 do in these assays?
S100A4 MyoIIA: 15; rRNA inh HTS: 7; SIRT5 inh: 3; C2C12 statin: 19; PGC1a acetyl inh: 4; Cneo AK release: 2

How did O=C(Nc1ccccc1C(=O)O)c1ccc2c(c1)C(=O)N(c1cccc([N+](=O)[O-])c1)C2=O do in these assays?
S100A4 MyoIIA: -5; rRNA inh HTS: 19; SIRT5 inh: 18*; C2C12 statin: -13; PGC1a acetyl inh: 0; Cneo AK release: 0

Results for CCCNC(=O)C[C@H]1CC[C@H]2[C@H](COc3ccc(NC(=O)c4cccc(C(F)(F)F)c4)cc3C(=O)N2C)O1 ?
S100A4 MyoIIA: 2; rRNA inh HTS: -1; SIRT5 inh: -1; C2C12 statin: 7; PGC1a acetyl inh: 7; Cneo AK release: -4

How did O=C1c2ccccc2C(=O)N1CN(C(=O)COc1ccccc1)c1ccc(F)cc1 do in these assays?
S100A4 MyoIIA: -6; rRNA inh HTS: -8; SIRT5 inh: 5; C2C12 statin: 114*; PGC1a acetyl inh: -2; Cneo AK release: 1

How did CC(=O)N1CCN(c2cc(N3CCCC3)c(F)cc2[N+](=O)[O-])CC1 do in these assays?
S100A4 MyoIIA: 1; rRNA inh HTS: -19*; SIRT5 inh: 5; C2C12 statin: -4; PGC1a acetyl inh: 4; Cneo AK release: 3

How did C[C@H](CO)N1C[C@H](C)[C@@H](CN(C)Cc2ccc(Oc3ccccc3)cc2)Oc2ccc(NS(=O)(=O)c3cn(C)cn3)cc2CC1=O do in these assays?
S100A4 MyoIIA: -3; rRNA inh HTS: -35; SIRT5 inh: 7; C2C12 statin: -1; PGC1a acetyl inh: 12; Cneo AK release: 110*

Results for COCC(=O)Nc1ccc2c(c1)C(=O)N(C)C[C@H](OC)[C@@H](C)CN(C(=O)c1ccccc1)[C@@H](C)CO2 ?
S100A4 MyoIIA: -10; rRNA inh HTS: 1; SIRT5 inh: 2; C2C12 statin: -6; PGC1a acetyl inh: 6; Cneo AK release: 95*

Results for C[C@H]1CN([C@@H](C)CO)C(=O)c2cc(Br)cnc2O[C@H]1CN(C)C(=O)c1ccccc1F ?
S100A4 MyoIIA: 139*; rRNA inh HTS: 2; SIRT5 inh: 5; C2C12 statin: 6; PGC1a acetyl inh: 4; Cneo AK release: -1

How did C[C@@H]1CN([C@@H](C)CO)C(=O)Cc2cc(NS(=O)(=O)c3ccc(Cl)cc3)ccc2O[C@@H]1CN(C)Cc1ccc(-c2ccccc2)cc1 do in these assays?
rRNA inh HTS: 1; C2C12 statin: 59; PGC1a acetyl inh: -8

How did CO[C@H]1CN(C)C(=O)c2cc(C#N)ccc2OCC[C@@H]2CC[C@@H](OC)[C@H](CN(C)C(=O)[C@H]1C)O2 do in these assays?
S100A4 MyoIIA: 1; rRNA inh HTS: -1; SIRT5 inh: 1; C2C12 statin: 0; Cneo AK release: 4

What do the screens show for `CCOC(=O)c1ccc2c(c1)C(=O)N(C1CCCCC1)C2=O`?
S100A4 MyoIIA: -5; SIRT5 inh: 0; PGC1a acetyl inh: 7
